Shown are actives, neighbours in structure and some others; about 1.3% of the full set was active somewhere.
CAL PDZ FP-1 = untagged CAL PDZ binding inhibitors, primary screen, biochemical, fluorescence polarization, HTS. inhibition, % at 24.9 µM. 300,000 tested, 0.92% active. Golgi-associated PDZ and coiled-coil motif-containing protein (Homo sapiens), Q9HD26. purified CAL PDZ, TMR-peptide fluorescence polarization, 1 h;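 active = mean inhibition of at least 30% with at least half of replicates also reaching 30%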
cardiac RTF act = cardiac RTF calcium sensitivity activators, primary screen, biochemical, IANBD-TnC fluorescence, EC20 calcium | Troponin I, cardiac muscle (Homo sapiens) + Troponin T, cardiac muscle (Homo sapiens) + … | IANBD-labeled TnC RTF fluorescence at EC20 calcium; 0% EC20 calcium, 100% full calcium | activation, % at 7.2 µM | 340,000 tested, 0.24% active;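 active = activation above the mean over all tested compounds plus 3 SD, cut at about 30% in these data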;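 also: rise in fluorescence read as greater calcium sensitivity of cardiac thin filaments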
C-LANA FP = inhibitors of KSHV C-LANA binding to DNA, primary screen, biochemical, fluorescence polarization, FAM-LBS DNA, MBP-C-LANA, single point. inhibition, % at 9 µM. Kaposi's sarcoma herpesvirus LANA C-terminal domain (residues 932-1162) DNA binding. AID 504423, 2011. 340,000 tested, 0.078% active;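 active = highest replicate inhibition at or above 60% at 9 µM, even if other replicates fall short; inactive = all replicates below 60% inhibition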
RTF Ca sens inh = cardiac RTF calcium sensitivity inhibitors, primary screen, biochemical, IANBD-TnC fluorescence, EC70 calcium | Troponin I, cardiac muscle (Homo sapiens) + Troponin T, cardiac muscle (Homo sapiens) + … | IANBD-labeled cardiac RTF, Ca2+ fluorescence | inhibition, % at 7.15 µM | 340,000 tested, 0.12% active | AID 493244, 2011;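 active = inhibition above the mean inhibition of all tested compounds plus 3 SD, cut at about 17% in these data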;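 also: assay run at fixed EC70 calcium of 1.6 mM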
CAL PDZ FP-2 = CAL PDZ peptide-binding inhibitors, primary screen, biochemical, fluorescence polarization, Cer-tagged CAL PDZ, HTS. 330,000 tested, 0.02% active. Golgi-associated PDZ and coiled-coil motif-containing protein (Homo sapiens), Q9HD26. inhibition, % at 20 µM. purified CAL PDZ, TMR-peptide fluorescence polarization, 1 h;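 active = highest replicate inhibition of at least 40%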
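System: purified tagged CAL PDZ domain construct (CerCALP). Schedule: 1 h incubation at room temperature before polarization reading. Medium: 25 mM sodium phosphate pH 7.4, 150 mM NaCl, TCEP, IgG, Thesit. Read-out: percent inhibition from loss of millipolarization. Measured by: FP readout, S and P plane fluorescence. Probe or stimulus: fluorescent TMR peptide probe.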
Keap1-Nrf2 PPI = Keap1-Nrf2 protein-protein interaction inhibitors, primary screen, biochemical, fluorescence polarization, single point; 340,000 tested, 0.15% active; AID 504523, 2011; Kelch-like ECH-associated protein 1 (Homo sapiens), Q14145; inhibition, % at 9.4 µM; Keap1 Kelch-Nrf2 peptide fluorescence polarization, 1536-well; in the data active = inhibition above about 12%;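 also: human Keap1 Kelch domain with fluorescein labeled Nrf2 9mer peptide probe; higher means more block of Keap1 binding to Nrf2 peptide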
Target sequence (Q14145 whole entry, looked up, the tested form may be a part): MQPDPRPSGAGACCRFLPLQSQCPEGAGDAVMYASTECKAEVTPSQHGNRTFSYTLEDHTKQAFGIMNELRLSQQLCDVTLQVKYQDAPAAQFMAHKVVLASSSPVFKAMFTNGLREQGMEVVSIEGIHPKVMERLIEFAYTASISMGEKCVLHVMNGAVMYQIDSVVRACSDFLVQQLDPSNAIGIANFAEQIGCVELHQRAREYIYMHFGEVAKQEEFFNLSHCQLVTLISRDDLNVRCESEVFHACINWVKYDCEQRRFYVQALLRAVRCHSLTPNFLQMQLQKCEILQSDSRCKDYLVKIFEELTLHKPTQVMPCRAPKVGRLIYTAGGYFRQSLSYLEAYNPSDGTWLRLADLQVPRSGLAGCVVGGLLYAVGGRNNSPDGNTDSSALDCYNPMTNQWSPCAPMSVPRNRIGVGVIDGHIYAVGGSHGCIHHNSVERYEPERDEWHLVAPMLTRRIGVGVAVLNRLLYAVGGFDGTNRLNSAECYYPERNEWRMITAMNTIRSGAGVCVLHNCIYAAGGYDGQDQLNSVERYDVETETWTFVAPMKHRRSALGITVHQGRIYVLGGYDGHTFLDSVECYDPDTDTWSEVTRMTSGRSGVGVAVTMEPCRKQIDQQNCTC
Hits are given with their value; i = inactive; ? = inconclusive; nt = no result given.

SMILES | CAL PDZ FP-1 | cardiac RTF act | C-LANA FP | RTF Ca sens inh | CAL PDZ FP-2 | Keap1-Nrf2 PPI
Cc1ccccc1/C=C/c1nc2ccccc2c(=O)n1Cc1ccccc1 | i | i | i | i | i | i
N#Cc1cc(C(=O)c2cc(F)ccc2O)cn(-c2nccs2)c1=O | nt | 53.9 | i | i | i | i
Cc1n[nH]c(C)c1CCN(C)Cc1cn(C)nc1-c1ccc2c(c1)OCCO2 | 101.8 | i | i | i | i | i
Cc1ccc(/C(N)=N/OC(=O)N2c3ccccc3Sc3ccccc32)cc1 | 80.8 | i | i | i | i | i
NCC(O)COCCC12CC3CC(CC(C3)C1)C2 (centres undefined) | 39 | i | i | i | i | i
O=C(CC1CCCC1)N1CCN(S(=O)(=O)c2ccccc2)CC1 | nt | 33.4 | nt | i | i | i
CN1CCN(CC(=O)NN2CC(=O)N(c3ccc(F)cc3)CC2=O)CC1 | 52 | i | i | i | i | i
COc1cc(/C=C2\NC(=S)N(C)C2=O)ccc1O | i | i | i | i | i | i
Cc1cc(/C=C2\NC(=S)N(C)C2=O)ccc1N1CCCC1 | i | 87 | i | i | i | i
CC(=O)N1c2ccc(S(=O)(=O)NCC3CCC(C(=O)NCc4ccco4)CC3)cc2CC1C (centres undefined) | i | i | i | i | i | i
Cc1ccccc1C1=C/C(=C(\SS/C(C(=O)c2ccc(OCC(=O)O)c(Cl)c2Cl)=C2\C=C(c3ccccc3C)SS2)C(=O)c2ccc(OCC(=O)O)c(Cl)c2Cl)SS1 | i | i | 100 | i | i | i
O=C(Nc1cccc(C(=O)N2CCCCC2)c1)C1CC1 | 81 | i | i | i | i | i
CC(C)n1cc(C(=O)c2ccccc2O)cc(C#N)c1=O | i | i | i | i | i | i
CCOc1ccc(N2CC(C(=O)Nc3cccc(S(=O)(=O)NC4=NCCC4)c3)CC2=O)cc1 (centres undefined) | 44.9 | i | i | i | i | i
Cc1cc(N2CCCC2)ccc1/C=C1/C(=O)N(C)C(=S)N1C | i | i | i | i | i | i
Cc1ccc(C(=O)N2CCN(c3ccccc3O)CC2)cc1S(=O)(=O)N1CCCCC1 | i | i | i | i | i | i
CC(C)C(=O)OC/C(O)=C(\C#N)c1nc2ccccc2[nH]1 | i | i | i | i | i | i
COc1ccccc1NC(=O)Cc1ccsc1 | i | i | i | i | i | i
O=C(NC1CCCC1)C(c1ccncc1)N(CC1CCCO1)C(=O)Cn1nnc(-c2cccs2)n1 (centres undefined) | 32 | i | i | i | i | i
CC(C)CCC(CCN1CCCC1)c1ccc2c(c1)OCO2 (centres undefined) | 74 | i | i | i | i | i
Cc1ccc(S(=O)(=O)NCCC(=O)NC(C)c2ccccc2)cc1 (centres undefined) | i | i | i | i | i | i
COc1ccccc1CC(=O)Nc1cccc2ccccc12 | nt | i | i | i | i | i
CC(C)=NNC(=O)CN1C(=O)NC2NC(=O)NC21 (centres undefined) | i | i | i | i | i | i
O=[N+]([O-])c1ccc(O)c(/C=N/n2cnc3ccccc32)c1 | i | i | i | i | i | i
N#C/C(=C/c1ccc(-c2ccccc2)o1)c1nc(-c2cccs2)cs1 | i | 93 | i | i | i | i
SMILES | CAL PDZ FP-1 | cardiac RTF act | C-LANA FP | RTF Ca sens inh | CAL PDZ FP-2 | Keap1-Nrf2 PPI
CC(=O)c1ccc(S(=O)(=O)Oc2ccc(C(=O)O)cc2Cl)cc1 | nt | i | i | i | i | i
CS(=O)(=O)Nc1ccc(C2=NN(C(=O)c3ccco3)C(c3ccco3)C2)cc1 (centres undefined) | 32.6 | i | i | i | i | i
CC(=O)c1ccc(N2CCN(S(=O)(=O)c3ccc4c(c3)CC(C)N4C(C)=O)CC2)cc1 (centres undefined) | i | i | i | i | i | i
CC(C)(C)OC1NS(=O)(=O)OCC1NCOC(Cl)(Cl)Cl (centres undefined) | i | i | i | i | i | i
Cc1ccc(C(C)C)c(OC/C(O)=C(\C#N)c2nc3ccccc3[nH]2)c1 | 63.4 | i | i | i | i | i
NC(=S)NN=Cc1ccc(-c2ccc(S(=O)(=O)Nc3ncccn3)cc2)o1 | i | i | 73.4 | i | i | ?
CC1CCN(c2ncnc3ccccc23)CC1 | i | i | i | i | i | i
COc1cccc(CNC(=O)CN(C)S(=O)(=O)c2ccc(Br)s2)c1 | i | i | i | i | i | i
C/C(=N\NC(=O)c1ccc2c(c1)OCO2)c1ccc2c(c1)OCO2 | 47.5 | i | i | i | i | i
CC(=O)c1nccs1 | 32 | i | i | i | i | i
COCN(C#N)c1nc(OC)nc(OC)n1 | i | i | i | i | i | i
CN(C)c1ccc(/C=C2\SC(N3CCCCC3)=NC2=O)cc1 | nt | 40 | i | i | i | i
Cc1ccc(S(=O)(=O)N2CCN(S(=O)(=O)N(C)C)CC2)cc1 | i | i | i | i | nt | i
CCn1ccnc1CNCc1cn(-c2cc(C)ccc2C)nc1-c1ccccc1 | i | i | i | i | i | i
COc1ccc(CCNC(=O)c2ccc3nc(-c4ccco4)c(-c4ccco4)nc3c2)cc1OC | i | i | i | 20 | i | i
Cc1onc(-c2ccc(Cl)cc2Cl)c1-c1csc(N/N=C/c2ccccc2)n1 | 54 | i | i | i | i | i
COC(=O)C1=C(O)/C(=C\c2ccc(OCC(=O)Nc3ccc(OC)cc3)cc2)N=C1C | i | i | i | i | i | i
Cc1ccc(CSc2nnc(-c3ccncc3)n2C)cc1 | i | i | i | i | i | i
O=C1N=C(N2CCCCC2)S/C1=C\c1ccc(Br)cc1 | i | i | i | i | i | i
CC(C)NC(=O)C1CCCN(S(=O)(=O)c2ccc(-n3cnnn3)cc2)C1 (centres undefined) | i | i | i | i | i | i
O=S(=O)(c1ccc2c(c1)CCN2)N1CCOCC1 | i | i | i | i | i | i
Cc1ccsc1C(=O)NNC(=O)COc1ccccc1Cl | i | i | i | i | i | i
O=C(OCC(=O)N1CCOCC1)c1cccc(F)c1 | i | i | i | i | i | i
O=C(C1CCCCCC1)N1CC[C@@H](N2CCC(O)CC2)[C@H](O)C1 | i | i | i | i | nt | i
COc1ccc(/C=C/C(=O)N2CCN(c3ccccc3)CC2)cc1S(=O)(=O)N1CCOCC1 | 52 | i | i | i | i | i
Cc1ccc(S(=O)(=O)N2CCN(C(=O)N(C)C)CC2)cc1 | i | i | i | i | 67 | i
Cc1ccnc2nc(C(=O)OCCOc3ccc(F)cc3)nn12 | i | i | i | i | 40 | i

Source: PubChem
